Among the data in ChEMBL document CHEMBL1124816, “Effect of structure on potency and selectivity in 2,6-disubstituted 4-(2-arylethenyl)phenol lipoxygenase inhibitors” (J Med Chem, 1990) are inhibition and IC50 values, retold here.

In general, inhibition refers to the relative decrease from the control value, in per cent. A low value points to little suppression. What is called IC50 is the midpoint of a concentration-inhibition curve. A high value points to weaker potency in that assay.

Bounds are passed on as bounds.

Experiment [1] addresses T1, Polyunsaturated fatty acid 5-lipoxygenase (Homo sapiens) (UniProt P09917).
T1 sequence (whole entry): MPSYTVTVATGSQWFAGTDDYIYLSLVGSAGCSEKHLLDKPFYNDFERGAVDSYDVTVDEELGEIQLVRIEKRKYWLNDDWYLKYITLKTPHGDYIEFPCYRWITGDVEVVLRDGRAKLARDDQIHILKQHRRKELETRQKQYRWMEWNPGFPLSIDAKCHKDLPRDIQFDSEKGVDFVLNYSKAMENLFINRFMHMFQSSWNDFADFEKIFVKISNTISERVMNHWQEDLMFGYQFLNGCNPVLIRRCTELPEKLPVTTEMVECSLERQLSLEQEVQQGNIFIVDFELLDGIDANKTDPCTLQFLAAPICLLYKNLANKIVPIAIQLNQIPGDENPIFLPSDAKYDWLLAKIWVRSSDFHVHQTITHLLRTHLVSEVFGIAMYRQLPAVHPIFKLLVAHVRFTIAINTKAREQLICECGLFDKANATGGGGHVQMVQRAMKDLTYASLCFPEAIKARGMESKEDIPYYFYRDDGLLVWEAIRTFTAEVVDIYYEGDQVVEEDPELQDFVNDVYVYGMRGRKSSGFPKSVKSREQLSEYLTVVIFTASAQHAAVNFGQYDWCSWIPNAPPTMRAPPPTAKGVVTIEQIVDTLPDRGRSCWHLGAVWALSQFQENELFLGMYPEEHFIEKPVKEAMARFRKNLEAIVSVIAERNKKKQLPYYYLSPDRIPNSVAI
As to the kind of experiment: Inhibition of human neutrophil 5-lipoxygenase at the concentration of 1 uM. In outline: (§1)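 5-LO activity measured in human peripheral blood leukocytes. Percent inhibition at a single test concentration is compared with untreated control, with significance by ANOVA and Tukey's multiple comparisons test (p < 0.05).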

Experiment [2] concerns the target T1, Polyunsaturated fatty acid 5-lipoxygenase (Homo sapiens). As to the kind of experiment: Inhibition of human neutrophil 5-lipoxygenase at the concentration of 0.1 uM. In outline:
as §1

Experiment [3] deals with T2, Cyclooxygenase (Homo sapiens, UniProt P35354+P23219). Nature of the experiment: Inhibition of human platelet Prostaglandin G/H synthase.
Experiment [4] addresses T3, Polyunsaturated fatty acid 5-lipoxygenase (Homo sapiens, UniProt P09917).
T3 sequence (P09917 whole entry): T1 sequence (whole entry)
Nature of the experiment: Inhibition of human neutrophil 5-lipoxygenase.

The target of experiment [5] is T1, Polyunsaturated fatty acid 5-lipoxygenase (Homo sapiens). As to the kind of experiment: Inhibition of lipoxygenase at the concentration of 1 uM. The essentials: as §1
A short description of experiment [6]: Inhibition of human platelet Prostaglandin G/H synthase at the concentration of 10 uM. In outline:
(§2)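 CO activity measured in human platelets. Percent inhibition at a single test concentration is compared with untreated control, with significance by ANOVA and Tukey's multiple comparisons test (p < 0.05).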

Experiment [7] has as its target T2, Cyclooxygenase. As to the kind of experiment: Inhibition of human platelet Prostaglandin G/H synthase at the concentration of 1 uM. The essentials: as §2

Take `Cc1cc(/C=C/c2ccccn2)cc(C)c1O`: the inhibition in experiment [1] stood at 82%; in experiment [2], 29%. Further, the figures for the IC50 (on Cyclooxygenase [3]; in experiment [4]) were 2.5 µM and under 1000 nM, respectively.

As to `CC(C)c1cc(/C=C/c2cccnc2)cc(C(C)C)c1O`, the IC50 against Cyclooxygenase [3] is under 10 µM; in experiment [4], 200 nM.

In the case of `Cc1cc(/C=C/C(=O)c2ccc(F)cc2)cc(C)c1O`, the IC50 was under 10 µM against Cyclooxygenase [3] and over 1000 nM in experiment [4]. The inhibition is 33% in experiment [5], 71% in experiment [6] and 43% against Cyclooxygenase [7].

In the case of `Cc1cc(/C=C/c2cccs2)cc(F)c1O`, the inhibition in experiment [1] was 90%; in experiment [2], 18%; in experiment [6], 95%; against Cyclooxygenase [7], 72%. Moreover, the IC50 against Cyclooxygenase [3] is under 1 µM; in experiment [4], under 1000 nM.

Consider `CCc1cc(/C=C/c2cccs2)cc(CC)c1O`, for which the inhibition was determined as 89% in experiment [1], 52% in experiment [2], 96% in experiment [6] and 39% against Cyclooxygenase [7]. The results for the IC50 (at Cyclooxygenase [3]; in experiment [4]) were under 10 µM and about 100 nM, respectively.

As to `Cc1cc(/C=C/C(=O)c2cccs2)cc(C)c1O`, the values for the IC50 (against Cyclooxygenase [3]; in experiment [4]) were under 10 µM and over 1000 nM, respectively. Also, the results for the inhibition (in experiment [5]; in experiment [6]; against Cyclooxygenase [7]) were 22%, 82% and 37%, respectively.

As for `Cc1cc(CCC(=O)c2ccc(F)cc2)cc(C)c1O`, the inhibition amounted to 44% in experiment [1], 80% in experiment [6] and 29% at Cyclooxygenase [7]. For the same molecule, the IC50 on Cyclooxygenase [3] was under 10 µM; in experiment [4] it was over 1000 nM.

Regarding `CC(C)c1cc(/C=C/c2ccc(F)cc2)cc(C(C)C)c1O`, the IC50 on Cyclooxygenase [3] is under 10 µM; in experiment [4], over 1000 nM. In addition, the inhibition is 40% in experiment [5], 74% in experiment [6] and 12% on Cyclooxygenase [7].

`COc1ccccc1/C=C/c1cc(C)c(O)c(C)c1`: the 50% inhibitory concentration (IC50) stood at 1.1 µM on Cyclooxygenase [3] and 100 nM in experiment [4].

On to `CC(C)(C)c1cc(C(=O)c2cccs2)cc(C(C)(C)C)c1O` [PRIFELONE], for which the figures for the IC50 (against Cyclooxygenase [3]; in experiment [4]) were 0.0057 µM and 4800 nM, respectively.

For `CC(C)c1cc(/C=C/c2cccs2)cc(C(C)C)c1O`, the inhibition came out at 94% in experiment [1] and 14% in experiment [2]. Also, the figures for the IC50 (against Cyclooxygenase [3]; in experiment [4]) were under 1 µM and under 1000 nM, respectively.

As to `Cc1cc(CCc2ccc(F)cc2)cc(C)c1O`, the IC50 is 0.3 µM against Cyclooxygenase [3] and over 1000 nM in experiment [4]. Also, the inhibition in experiment [5] was determined as 44%.

Turning to `Cc1cc(C(=O)c2cccs2)cc(C)c1O`, the figures for the inhibition (in experiment [1]; in experiment [6]; on Cyclooxygenase [7]) were 1%, 90% and 60%, respectively. Further, the 50% inhibitory concentration (IC50) against Cyclooxygenase [3] is under 1 µM; in experiment [4], over 1000 nM.

For the molecule `Cc1cc(/C=C/c2ccc(Cl)s2)cc(C)c1O`, the inhibition in experiment [1] turned out to be 92%; in experiment [2] it was 32%. For the same molecule, the concentration for half-maximal inhibition (IC50) was 1.3 µM at Cyclooxygenase [3] and under 1000 nM in experiment [4].

Take `Cc1cc(/C=C/c2cccs2)cc(Cl)c1O`: the inhibition in experiment [1] stood at 93%; in experiment [2] it was 29%. In addition, the concentration for half-maximal inhibition (IC50) was 0.23 µM at Cyclooxygenase [3] and under 1000 nM in experiment [4].

As for `CC(C)(C)c1cc(/C=C/c2cccs2)cc(C(C)(C)C)c1O`, the IC50 against Cyclooxygenase [3] amounted to 0.034 µM; in experiment [4], 1200 nM.

Turning to `CCCOc1ccc(/C=C/c2cc(C)c(O)c(C)c2)cc1`, the figures for the inhibition in experiment [1] and in experiment [2] were 90% and 27%, respectively. Besides, the half-maximal inhibitory concentration (IC50) is 0.19 µM at Cyclooxygenase [3] and under 1000 nM in experiment [4].

On to `COc1ccc(/C=C/c2cc(C(C)(C)C)c(O)c(C(C)(C)C)c2)cc1`, for which the inhibition came to 0% in experiment [1], 5% in experiment [6] and 0% against Cyclooxygenase [7]. The IC50 at Cyclooxygenase [3] was over 10 µM; in experiment [4], over 1000 nM.

As for `Cc1cc(/C=C/c2ccccc2)cc(C)c1O`, the results for the IC50 (against Cyclooxygenase [3]; in experiment [4]) were 4.2 µM and 100 nM, respectively.

Turning to `Cc1cc(Cc2cccnc2)cc(C)c1O`, the inhibition in experiment [1] stood at 5%; in experiment [6], 7%; at Cyclooxygenase [7] it was 0%. Moreover, the IC50 at Cyclooxygenase [3] was over 10 µM; in experiment [4], over 1000 nM.

On to `COc1cc(/C=C/c2cccs2)cc(F)c1O`, for which the inhibition came to 89% in experiment [1], 31% in experiment [2], 97% in experiment [6] and 42% against Cyclooxygenase [7]. Moreover, the half-inhibitory concentration (IC50) against Cyclooxygenase [3] was under 10 µM; in experiment [4] it was under 1000 nM.

As to `Cc1cc(/C=C/c2cccc(C(=O)O)c2)cc(C)c1O`, the half-maximal inhibitory concentration (IC50) was over 10 µM on Cyclooxygenase [3] and over 1000 nM in experiment [4]. Besides, the inhibition (in experiment [5]; in experiment [6]; against Cyclooxygenase [7]) was 0% in each case.

For `Cc1cc(/C=C/c2ccc(C(=O)O)cc2)cc(C)c1O`, the IC50 against Cyclooxygenase [3] was over 10 µM; in experiment [4], over 1000 nM. For the same molecule, the inhibition (in experiment [5]; in experiment [6]; at Cyclooxygenase [7]) was 0% each time.

With `Cc1ccc(/C=C/c2cc(C(C)(C)C)c(O)c(C(C)(C)C)c2)cc1`, the IC50 against Cyclooxygenase [3] is 10 µM; in experiment [4] it was over 1000 nM. For the same molecule, in experiment [5], the inhibition amounted to 0%.

Turning to `COc1ccc(/C=C/c2cc(C(C)C)c(O)c(C(C)C)c2)cc1`, the inhibition in experiment [1] amounted to 71%; in experiment [2], 13%; in experiment [6] it was 84%; against Cyclooxygenase [7] it was 18%. Also, the IC50 is under 10 µM on Cyclooxygenase [3] and under 1000 nM in experiment [4].

Take `Cc1cc(/C=C/c2ccc(Cl)cc2)cc(C)c1O`: the IC50 against Cyclooxygenase [3] stood at 0.75 µM; in experiment [4] it was 170 nM.

Regarding `Cc1cc(/C=C/c2ccccc2OCc2ccccc2)cc(C)c1O`, the inhibition in experiment [1] was 95%; in experiment [2], 18%; in experiment [6], 92%; against Cyclooxygenase [7], 45%. The IC50 on Cyclooxygenase [3] is ~ 1 uM; in experiment [4], under 1000 nM.

Regarding `Cc1ccc(C)c(/C=C/c2cc(C)c(O)c(C)c2)c1`, the IC50 against Cyclooxygenase [3] stood at 1.3 µM; in experiment [4], 240 nM.

With `Cc1cc(/C=C/c2cccnc2)cc(C)c1O`, the concentration for half-maximal inhibition (IC50) at Cyclooxygenase [3] came to 11 µM; in experiment [4], 370 nM.

Regarding `Cc1ccc(/C=C/c2cc(C)c(O)c(C)c2)s1`, the values for the inhibition in experiment [1] and in experiment [2] were 87% and 26%, respectively. Moreover, the IC50 against Cyclooxygenase [3] was 0.78 µM; in experiment [4], under 1000 nM.

In the case of `Cc1cc(C(=O)/C=C/c2cccs2)cc(C)c1O`, the IC50 against Cyclooxygenase [3] is under 10 µM; in experiment [4], over 1000 nM. Besides, the inhibition in experiment [5] worked out at 0%; in experiment [6], 82%; against Cyclooxygenase [7] it was 25%.

Regarding `CCCCOc1ccc(/C=C/c2cc(C)c(O)c(C)c2)cc1`, the inhibition in experiment [1] came out at 53%; in experiment [2] it was 7%; in experiment [6], 67%; against Cyclooxygenase [7] it was 32%. Further, the figures for the IC50 (against Cyclooxygenase [3]; in experiment [4]) were under 10 µM and about 1000 nM, respectively.

With `Cc1cc(CCc2cccs2)cc(C)c1O`, the inhibition in experiment [1] came to 67%; in experiment [2] it was 11%. Also, the half-maximal inhibitory concentration (IC50) was 0.11 µM on Cyclooxygenase [3] and under 1000 nM in experiment [4].

Turning to `C=CCc1cc(/C=C/c2cccs2)cc(C)c1O`, the IC50 against Cyclooxygenase [3] is 0.73 µM; in experiment [4], 65 nM.

Turning to `CCc1ccc(/C=C/c2cc(C)c(O)c(C)c2)cc1`, the 50% inhibitory concentration (IC50) amounted to 0.51 µM against Cyclooxygenase [3] and 590 nM in experiment [4].

For `C/C(=C\c1cc(C)c(O)c(C)c1)c1ccc(F)cc1`, the concentration for half-maximal inhibition (IC50) at Cyclooxygenase [3] was 0.63 µM; in experiment [4], 430 nM.

Consider `Cc1cc(/C=C2\CCOC2=O)cc(C)c1O`, for which the half-inhibitory concentration (IC50) against Cyclooxygenase [3] is over 10 µM; in experiment [4], over 1000 nM. Besides, the inhibition in experiment [5] amounted to 1%; in experiment [6], 0%; at Cyclooxygenase [7], 0%.

For the molecule `COc1cc(/C=C/c2cccs2)cc(OC)c1O`, the inhibition amounted to 93% in experiment [1], 52% in experiment [2], 86% in experiment [6] and 1% against Cyclooxygenase [7]. Further, the half-maximal inhibitory concentration (IC50) at Cyclooxygenase [3] was under 10 µM; in experiment [4], about 100 nM.

Consider `CCc1cc(/C=C/c2ccc(OC)cc2)cc(CC)c1O`, for which the inhibition in experiment [1] is 90%; in experiment [2] it was 15%; in experiment [6], 80%; against Cyclooxygenase [7] it was 33%. Moreover, the results for the IC50 (at Cyclooxygenase [3]; in experiment [4]) were under 10 µM and under 1000 nM, respectively.

On to `CC(C)(C)c1cc(/C=C2\CCOC2=O)cc(C(C)(C)C)c1O`, for which the half-maximal inhibitory concentration (IC50) on Cyclooxygenase [3] amounted to 0.11 µM. In other words, the sub-micromolar range.
